Screens from PubChem BioAssay.
Compounds with a hit are over-represented: about 3.5% of the library has one in this group of screens.
FGF22 binding – shifts melting point of recombinant human FGF22; Q9HCT0; recombinant FGF22 thermal shift, SYPRO orange fluorescence; percent of sucrose octasulfate shift, DMSO zero; activity (Tm shift, normalised), % at 9.99 µM; 340,000 compounds, 1.5% hits; AID 651658;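 active = mean Tm shift, scaled 0 neutral to 100 positive control, at about 1.3% or above, every replicate too, limit read from the data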
Target sequence (Q9HCT0 whole entry, looked up): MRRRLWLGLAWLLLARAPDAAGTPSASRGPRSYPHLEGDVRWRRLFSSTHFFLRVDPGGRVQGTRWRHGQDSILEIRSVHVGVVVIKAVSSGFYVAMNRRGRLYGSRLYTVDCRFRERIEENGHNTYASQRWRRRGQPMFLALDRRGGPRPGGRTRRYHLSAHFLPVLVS
ERAP1 inh – inhibitors of human ERAP1 aminopeptidase. Q9NZ08. recombinant ERAP1, Leu-AMC fluorescence, 60 min. inhibition, % at 10.7 µM. 340,000 compounds, 0.15% hits;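 active = mean replicate inhibition of at least 30%, or all replicates individually reaching that 30% level; inactive = mean below 30% and not every replicate reaching it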;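 also: 0% = neutral control wells and 100% = L-leucinethiol positive control wells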
HIV Env fusion – inhibitors of HIV Env-mediated cell fusion; inhibition, % at 12.3 µM; AID 651610; 360,000 compounds, 1.1% hits; HeLa-JRFL Env/CEM21 cell fusion, luciferase;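 active = mean replicate inhibition score of at least 50 and every replicate individually at or above 50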;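 also: 0% = plate neutral controls and 100% = maraviroc near 300 nM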
PGC1a acetyl inh – PGC1a acetylation modulation, inhibitor mode. U2OS PGC1a acetylation, AlphaScreen anti-acetyl-lysine; with virally co-expressed GCN5 acetyltransferase. inhibition, % at 15.6 µM. 350,000 compounds, 0.17% hits. AID 651687;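 active = every replicate shows inhibition of at least 40%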;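 also: 0% = neutral control wells and 100% = positive control wells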
Cneo AK release – Cryptococcus neoformans lysis via adenylate kinase release; C. neoformans lysis, adenylate kinase release luminescence, 4 h; normalised: neutral wells 0, clomiphene wells 100; lysis activity, % at 15 µM; 360,000 compounds, 0.2% hits; AID 651654;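 active = mean lysis activity across replicates of at least 80%, whatever share of replicates individually reach that level; inactive = mean lysis activity below 80%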
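Material: C. neoformans cells | Amount: Yeast cell density of 5 × 10^6 cells/mL | Medium: Fresh YPD growth medium | Dosing: Single dose | Times: Static 4 h at 37 °C with compound, 1 h detection | Detection: AK luminescence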
rRNA inh HTS – inhibits bacterial ribosomal RNA function over humanized ribosomes. GFP signal change (wild-type ribosome), % (concentration not given with the values). E. coli WT GFP vs humanized-ribosome RFP mutants, fluorescence, 24 h; active compounds read low; DMSO median 0, no signal -100. 350,000 compounds, 1.6% hits;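 active = significant combined selectivity score with lowered wild-type GFP, culture density cut under 30%, mutant RFP and density less affected; inactive = any of these conditions unmet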
Starred values were filed as active, the others as inactive; ! = a repeat was not active; [ ] = another dose, or the depositor's remark.

`Cc1ccc(OCC(=O)Nn2c(C)nc3ccccc3c2=O)c(C(C)C)c1` gave FGF22 binding 0, ERAP1 inh -4, PGC1a acetyl inh 0, Cneo AK release -3 and rRNA inh HTS -22*.
Screening C[C@@H]1CN([C@H](C)CO)C(=O)c2cccc(NS(=O)(=O)c3cccs3)c2O[C@H]1CN(C)Cc1ccc(C(F)(F)F)cc1 returned FGF22 binding -1, ERAP1 inh 2, HIV Env fusion 28[16.7 µM], PGC1a acetyl inh 27, Cneo AK release -1 and rRNA inh HTS -3.
C[C@@H]1CN([C@@H](C)CO)C(=O)c2cc(NC(=O)Nc3ccc(F)cc3)ccc2O[C@H]1CN(C)S(=O)(=O)c1cccs1 was read as FGF22 binding 0, ERAP1 inh 1, PGC1a acetyl inh 11, Cneo AK release -1 and rRNA inh HTS -5.
For CC(=O)Nc1ccc(NC(=O)C(C)OC(=O)c2ccccc2NS(=O)(=O)c2cccs2)cc1 (stereo not given) the results were FGF22 binding 0, ERAP1 inh -1, HIV Env fusion -4, PGC1a acetyl inh 3, Cneo AK release -1 and rRNA inh HTS -10.
`O=[N+]([O-])c1c(Nc2cccc(O)c2)cc(Cl)c2nonc12` gave FGF22 binding 0, ERAP1 inh 17, HIV Env fusion -111, Cneo AK release 6 and rRNA inh HTS -45*.
For CC(CC(=O)Nc1ccc2c(c1)OCCO2)c1ccccc1 (stereo not given) the results were HIV Env fusion 9, PGC1a acetyl inh -4 and Cneo AK release -1.
`COC(=O)c1c(-c2ccccc2)noc1C` gave FGF22 binding 0, ERAP1 inh -2, HIV Env fusion -9, PGC1a acetyl inh -5 and rRNA inh HTS 11.
For NC(=O)c1nsc(C(=O)N(c2ccccc2F)C(C(=O)NCc2ccc(F)cc2)c2ccc(O)cc2)c1N (stereo not given) the results were FGF22 binding 0, ERAP1 inh 8, HIV Env fusion 29, Cneo AK release 0 and rRNA inh HTS -40*.
Screening C[C@@H]1CN([C@H](C)CO)C(=O)c2cc(-c3ccc(C#N)cc3)cnc2O[C@@H]1CN(C)C(=O)Nc1ccc(F)cc1 returned FGF22 binding 0, ERAP1 inh 0, HIV Env fusion -9[16.7 µM], PGC1a acetyl inh -8, Cneo AK release 83* and rRNA inh HTS -1.
`Cc1cc(Cl)ccc1OC(C)C(=O)Nc1ccc(S(=O)(=O)N2CCOCC2)cc1` (stereo not given) gave FGF22 binding -1, ERAP1 inh -2, HIV Env fusion -15, PGC1a acetyl inh -1, Cneo AK release 0 and rRNA inh HTS -1.
For CCOC(=O)c1[nH]c2ccc(F)cc2c1NC(=O)Nc1ccccc1OC the results were PGC1a acetyl inh 0 and Cneo AK release 1.
For C[C@H]1CN([C@@H](C)CO)C(=O)Cc2cc(N(C)C)ccc2O[C@H]1CN(C)Cc1ccc(Cl)c(Cl)c1 the results were HIV Env fusion 58*[16.7 µM], PGC1a acetyl inh -5 and rRNA inh HTS -3.
Cc1ccc(S(=O)(=O)NCCCCCC(=O)Nc2c(C)n(C)n(-c3ccccc3)c2=O)cc1 was read as FGF22 binding 43*, ERAP1 inh 4, HIV Env fusion 15, PGC1a acetyl inh -12, Cneo AK release 2 and rRNA inh HTS 2.
Screening COc1ccc(CNC(=O)/C(C)=C\C(=O)O)cc1 returned FGF22 binding 43*, ERAP1 inh 0 and HIV Env fusion -43.
For COc1ccc(-c2nn(C)c(=O)c3ccccc23)cc1NC(=O)Cn1nc(C)c2ccccc2c1=O the results were ERAP1 inh 1, HIV Env fusion 76*, PGC1a acetyl inh -2, Cneo AK release 0 and rRNA inh HTS 7.
Screening O=C(NC1CCCCCC1)c1cccc(S(=O)(=O)N2CCOCC2)c1 returned FGF22 binding 0, ERAP1 inh 5, HIV Env fusion -6, PGC1a acetyl inh -9 and rRNA inh HTS 1.
For O=C(Nc1nnc(S(=O)(=O)Cc2ccc(F)cc2)s1)c1ccccc1F the results were ERAP1 inh 1, HIV Env fusion -5, PGC1a acetyl inh 2, Cneo AK release -2 and rRNA inh HTS -40*.
For COc1ccc(/C=N/NC(=O)c2ccc(NC(=O)c3cccc([N+](=O)[O-])c3)cc2)c(OC)c1 the results were FGF22 binding 0, ERAP1 inh -2, HIV Env fusion 26, PGC1a acetyl inh 97* and rRNA inh HTS 10.
Screening COc1ccc(S(=O)(=O)N2CCCCC2)cc1NC(=O)c1cccnc1SC returned FGF22 binding 0, ERAP1 inh 1, HIV Env fusion 15, PGC1a acetyl inh -10 and rRNA inh HTS 5.
COc1ccc(N(C(=O)Nc2ccc(Cl)cc2)C2=NCCC2)cc1 was read as FGF22 binding 0, ERAP1 inh -3, PGC1a acetyl inh -2, Cneo AK release 0 and rRNA inh HTS -36*.
`COc1ccccc1S(=O)(=O)N(C)C[C@H]1Oc2cc(Br)ccc2S(=O)(=O)N([C@@H](C)CO)C[C@H]1C` gave FGF22 binding 0, ERAP1 inh -1, HIV Env fusion -5, PGC1a acetyl inh 8, Cneo AK release -3 and rRNA inh HTS 1.
`C[C@@H]1CN([C@@H](C)CO)C(=O)c2cc(NC(=O)Nc3ccc(F)cc3)ccc2O[C@@H](C)CCCCO[C@H]1CN(C)C(=O)C1CCCCC1` gave FGF22 binding 0, ERAP1 inh 1, HIV Env fusion 9[16.7 µM], PGC1a acetyl inh 3, Cneo AK release -2 and rRNA inh HTS 1.
Screening Cc1ccccc1NC(=O)COC(=O)c1cccc(S(=O)(=O)N2CCCCC2)c1 returned FGF22 binding 0, ERAP1 inh 3, PGC1a acetyl inh -2 and rRNA inh HTS 0.
Screening COc1ccc(OC)c(S(=O)(=O)NC2CC(=O)N(c3ccc(C)c(C)c3)C2)c1 (stereo not given) returned FGF22 binding 0, ERAP1 inh 1, HIV Env fusion -6, Cneo AK release 1 and rRNA inh HTS -10.
`O=C(/C=C/c1ccco1)Nc1scc(-c2ccccc2)c1C(=O)O` gave ERAP1 inh 12, HIV Env fusion -10, PGC1a acetyl inh 10, Cneo AK release -5 and rRNA inh HTS -34*.
Cn1c(=O)c2[nH]c(NN=Cc3ccc(Br)cc3)nc2n(C)c1=O was read as FGF22 binding 0, ERAP1 inh -3, HIV Env fusion 26, PGC1a acetyl inh 8, Cneo AK release 0 and rRNA inh HTS 9.
For COCC(=O)N(C)C[C@H]1Oc2ncc(-c3ccccc3F)cc2C(=O)N([C@H](C)CO)C[C@H]1C the results were FGF22 binding 0, ERAP1 inh 0, HIV Env fusion -4[16.7 µM], PGC1a acetyl inh 12, Cneo AK release 22 and rRNA inh HTS 2.
For Nc1ccc2c(c1)Cc1cc(N)c(Cl)cc1-2 the results were FGF22 binding -1, ERAP1 inh 0, HIV Env fusion -8, PGC1a acetyl inh -15, Cneo AK release -4 and rRNA inh HTS -31*.
Screening O=c1nc(Oc2ccccc2)nc2ncccn12 returned FGF22 binding 43*, ERAP1 inh 0, HIV Env fusion 6 and rRNA inh HTS 5.
`C=CCN(Cc1ccc(OC)c(OC)c1)C(=O)c1cc2cc(F)ccc2[nH]1` gave FGF22 binding 0, ERAP1 inh -3, HIV Env fusion 76*, PGC1a acetyl inh 1, Cneo AK release -1 and rRNA inh HTS 1.
For Fc1ccc(-n2cc(-c3ccccc3)[n+]3c2SCC3)cc1 the results were FGF22 binding 0, ERAP1 inh -4, HIV Env fusion -15, PGC1a acetyl inh -18 and rRNA inh HTS 18.
